pIC50: −log10 of the molar value.
How the values were obtained:
COLO 205 = experiment: Growth inhibition of human COLO205 cells assessed as cell growth at 10^-5 M incubated for 48 hrs by sulforhodamine B assay relative to control; type: functional; settings: COLO 205, 48 h, read-out: Activity
SF-295 = experiment: Growth inhibition of human SF295 cells assessed as cell growth at 10^-6 M incubated for 48 hrs by sulforhodamine B assay relative to control; type: functional; settings: SF-295, 48 h, read-out: Activity
SK-OV-3 = experiment: Growth inhibition of human SKOV3 cells assessed as cell growth at 10^-7 M incubated for 48 hrs by sulforhodamine B assay relative to control; type: functional; settings: SK-OV-3, 48 h, read-out: Activity
ACHN = experiment: Growth inhibition of human ACHN cells assessed as cell growth at 10^-7 M incubated for 48 hrs by sulforhodamine B assay relative to control; type: functional; settings: read-out: Activity
HeLa = experiment: Antiproliferative activity against human HeLa cells after 72 hrs by Coulter counter method; type: functional, cell-based
Procedure, shortened: (§1)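 Cell count assay in 96-well microtiter plates; (5–7.5) × 10⁴ tumor cells per well plus test compound. Cells proliferated at 37 °C in humidified CO₂-controlled atmosphere, 48 h for murine leukemia L1210, 72 h for human lymphocytic CEM and cervix carcinoma HeLa. Counted by Coulter counter; IC₅₀ is the concentration that inhibits proliferation by 50%.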

NCI-H23 [1] = experiment: Growth inhibition of human NCI-H23 cells assessed as cell growth at 10^-7 M incubated for 48 hrs by sulforhodamine B assay relative to control; type: functional; settings: NCI-H23, 48 h, read-out: Activity
SK-MEL-28 = experiment: Growth inhibition of human SK-MEL-28 cells assessed as cell growth at 10^-6 M incubated for 48 hrs by sulforhodamine B assay relative to control; type: functional; settings: SK-MEL-28, 48 h, read-out: Activity
UACC-257 = experiment: Growth inhibition of human UACC257 cells assessed as cell growth at 10^-7 M incubated for 48 hrs by sulforhodamine B assay relative to control; type: functional; settings: UACC-257, 48 h, read-out: Activity
SK-MEL-5 = experiment: Growth inhibition of human SK-MEL-5 cells assessed as cell growth at 10^-6 M incubated for 48 hrs by sulforhodamine B assay relative to control; type: functional; settings: SK-MEL-5, 48 h, read-out: Activity
HCC 2998 = experiment: Growth inhibition of human HCC2998 cells assessed as cell growth at 10^-6 M incubated for 48 hrs by sulforhodamine B assay relative to control; type: functional; settings: HCC 2998, 48 h, read-out: Activity
KM12 [2] = experiment: Cytotoxicity against human KM12 cells after 48 hrs by SRB assay; type: functional; settings: KM12, 48 h
Hs-578T = experiment: Growth inhibition of human Hs 578T cells assessed as cell growth at 10^-7 M incubated for 48 hrs by sulforhodamine B assay relative to control; type: functional; settings: read-out: Activity
NCI/ADR-RES [3] = experiment: Growth inhibition of human NCI/ADR-RES cells assessed as cell growth at 10^-4 M incubated for 48 hrs by sulforhodamine B assay relative to control; type: functional; settings: read-out: Activity
CCRF-CEM [4] = experiment: Growth inhibition of human CCRF-CEM cells assessed as cell growth at 10^-6 M incubated for 48 hrs by sulforhodamine B assay relative to control; type: functional; settings: read-out: Activity
MOLT-4 = experiment: Cytotoxicity against human MOLT4 cells after 48 hrs by SRB assay; type: functional; settings: MOLT-4, 48 h
NCI/ADR-RES [5] = experiment: Cytotoxicity against human NCI-ADR-RES cells after 48 hrs by SRB assay; type: functional
SN12C = experiment: Growth inhibition of human SN12C cells assessed as cell growth at 10^-5 M incubated for 48 hrs by sulforhodamine B assay relative to control; type: functional; settings: read-out: Activity
A549 = experiment: Cytotoxicity against human A549 cells after 48 hrs by SRB assay; type: functional; settings: A549, 48 h
NCI-H23 [6] = experiment: Growth inhibition of human NCI-H23 cells assessed as cell growth at 10^-8 M incubated for 48 hrs by sulforhodamine B assay relative to control; type: functional; settings: NCI-H23, 48 h, read-out: Activity
NCI-H23 [7] = experiment: Growth inhibition of human NCI-H23 cells assessed as cell growth at 10^-5 M incubated for 48 hrs by sulforhodamine B assay relative to control; type: functional; settings: NCI-H23, 48 h, read-out: Activity
CCRF-CEM [8] = experiment: Antiproliferative activity against human CEM cells after 72 hrs by Coulter counter method; type: functional, cell-based; procedure, shortened: as §1
M14 = experiment: Growth inhibition of human M14 cells assessed as cell growth at 10^-6 M incubated for 48 hrs by sulforhodamine B assay relative to control; type: functional; settings: M14, 48 h, read-out: Activity
CCRF-CEM [9] = experiment: Growth inhibition of human CCRF-CEM cells assessed as cell growth at 10^-5 M incubated for 48 hrs by sulforhodamine B assay relative to control; type: functional; settings: read-out: Activity
U-251 = experiment: Growth inhibition of human U251 cells assessed as cell growth at 10^-8 M incubated for 48 hrs by sulforhodamine B assay relative to control; type: functional; settings: U-251, 48 h, read-out: Activity
SF-268 = experiment: Cytotoxicity against human SF268 cells after 48 hrs by SRB assay; type: functional; settings: SF-268, 48 h
SW-620 = experiment: Growth inhibition of human SW620 cells assessed as cell growth at 10^-8 M incubated for 48 hrs by sulforhodamine B assay relative to control; type: functional; settings: SW-620, 48 h, read-out: Activity
NCI-H226 = experiment: Growth inhibition of human NCI-H226 cells assessed as cell growth at 10^-6 M incubated for 48 hrs by sulforhodamine B assay relative to control; type: functional; settings: NCI-H226, 48 h, read-out: Activity
BT-549 = experiment: Growth inhibition of human BT549 cells assessed as cell growth at 10^-6 M incubated for 48 hrs by sulforhodamine B assay relative to control; type: functional; settings: BT-549, 48 h, read-out: Activity
KM12 [10] = experiment: Growth inhibition of human KM12 cells assessed as cell growth at 10^-6 M incubated for 48 hrs by sulforhodamine B assay relative to control; type: functional; settings: KM12, 48 h, read-out: Activity
RXF 393 = experiment: Cytotoxicity against human RXF393 cells after 48 hrs by SRB assay; type: functional; settings: RXF 393, 48 h
[11] = read-out: LC50 (the source's name)
[12] = read-out: pLC50 (the source's name) (converted)

**Q.** What does the source list for `C#C[C@@]1(O)[C@@H](CO)O[C@@H](n2cc(I)c3c(N)ncnc32)[C@@H]1O`?
**A.** growth at 10 µM (COLO 205): -62%; growth at 1 µM (SF-295): 31 to 35%; growth at 0.1 µM (SK-OV-3): 26 to 40%; growth at 0.1 µM (ACHN): 72%; pIC50 (HeLa): 6.74; growth at 0.1 µM (NCI-H23 [1]): 67 to 75%; growth at 1 µM (SK-MEL-28): 62 to 78%; growth at 0.1 µM (UACC-257): 81 to 88%; growth at 1 µM (SK-MEL-5): 14 to 26%; growth at 1 µM (HCC 2998): 11 to 16%; GI50 (KM12 [2]; read-out: GI50): 92.8 to 99.8 nM; CC50 (KM12 [2]; [11]): > 100000 nM; TGI (KM12 [2]; read-out: TGI): > 100000 nM; TGI (KM12 [2]; read-out: pTGI (converted)): > 100000 nM; growth at 0.1 µM (Hs-578T): 73 to 84%; growth at 100 µM (NCI/ADR-RES [3]): -2%; growth at 1 µM (CCRF-CEM [4]): 17 to 23%; GI50 (MOLT-4; read-out: GI50): 48.9 to 108 nM; TGI (MOLT-4; read-out: TGI): 831 nM; CC50 (MOLT-4; [12]): > 100000 nM; TGI (MOLT-4; read-out: pTGI (converted)): 832 nM; GI50 (NCI/ADR-RES [5]; read-out: GI50): 63.7 to 83.9 nM; TGI (NCI/ADR-RES [5]; read-out: TGI): 4190 to 14900 nM; CC50 (NCI/ADR-RES [5]; [12]): > 100000 nM; growth at 10 µM (SN12C): 5 to 7%; GI50 (A549; read-out: GI50): 297 to 589 nM; CC50 (A549; [11]): > 100000 nM; TGI (A549; read-out: TGI): > 100000 nM; TGI (A549; read-out: pTGI (converted)): > 100000 nM; growth at 0.01 µM (NCI-H23 [6]): 87 to 91%; growth at 10 µM (NCI-H23 [7]): -16%; pIC50 (CCRF-CEM [8]): 6.92; growth at 1 µM (M14): 38 to 43%; growth at 10 µM (CCRF-CEM [9]): 5 to 6%; growth at 0.01 µM (U-251): 94 to 99%; GI50 (SF-268; read-out: GI50): 941 to 1280 nM; CC50 (SF-268; [11]): > 100000 nM; TGI (SF-268; read-out: TGI): 32200 to 77300 nM; growth at 0.01 µM (SW-620): 85 to 86%; growth at 1 µM (NCI-H226): 57 to 70%; growth at 1 µM (BT-549): 17 to 32%; growth at 1 µM (KM12 [10]): 25 to 27%; GI50 (RXF 393; read-out: GI50): 418 to 463 nM; CC50 (RXF 393; [11]): 7840 to 100000 nM; TGI (RXF 393; read-out: TGI): 2010 to 2540 nM

From ChEMBL document CHEMBL4270599, “Synthesis of a 3'-C-ethynyl-β-d-ribofuranose purine nucleoside library: Discovery of C7-deazapurine analogs as potent antiproliferative nucleosides” (Eur J Med Chem, 2018)
